Measurements from ChEMBL document CHEMBL1155975, “Pentacyclo-undecane derived cyclic tetra-amines: synthesis and evaluation as potent anti-tuberculosis agents” (Eur J Med Chem, 2009).
Values after ≈ are worked out from the molar mass of the structure shown.

Assays:
[1] = test system: Mycobacterium tuberculosis; assay: Antimycobacterial activity against Mycobacterium tuberculosis H37Rv after 21 days by broth macrodilution method; format: functional; conditions: 504 h
Outline: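 Triplicate tubes of Middlebrook 7H9 broth with casitone, glycerol and 10% OADC; methanol-dissolved compounds diluted twofold, 128–0.125 µg/mL. Inoculum from log-phase H37Rv, adjusted to McFarland 1 and diluted to 1 × 10^5 CFU/mL, 500 µL per tube. Compound-free and solvent controls included. Aerobic incubation at 37 °C, tubes read macroscopically every 7 days to day 21 for MIC.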

[2] = Cytotoxicity against MDBK cells after 48 hrs by MTT assay; format: cell-based; conditions: Bos taurus
Outline: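 MDBK monolayers were grown in RPMI 1640 with 10% heat-inactivated FBS and pen/strep. Cells were seeded at 5 × 10^4 per well, settled 6 h, then exposed 42 h at 37 °C to compounds in 1% methanol diluted in media; the vehicle served as the 100% viability control. MTT was added for 3 h and formazan read at 570 nm. Runs were quintuplicate, repeated on two days; % cytotoxicity = 100 − (OD sample/OD control × 100).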

[3] = test system: Mycobacterium tuberculosis; assay: Antimycobacterial activity against Mycobacterium tuberculosis XDR infected in MDBK by BACTEC analysis; format: functional
Outline: (§1)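 Radiometric BACTEC 460 TB. Cultures were grown at 37 °C with stirring, inoculated into BACTEC vials at OD ~0.16 and grown to GI 500 (±50) as the primary culture. Compounds were diluted in methanol to 8–0.03125 µg/mL final. GI was recorded every 24 h, and a daily ΔGI >10 counted as growth. Strains were H37Rv (ATCC 25618) and XDR strain X194.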

[4] = test system: Mycobacterium tuberculosis; assay: Antimycobacterial activity against Mycobacterium tuberculosis H37Rv infected in MDBK by BACTEC analysis; format: functional; outline: as §1

SMILES | MIC [1] [µM] | IC50 [2] [µM] | MIC [3] | MIC [4] [µM]
OCCN(CCC12OC3(CCN(CCO)Cc4ccccc4)C4C5CC(C6C5C3C61)C42)Cc1ccccc1 (centres undefined) | 248 (≈ 128 µg/mL) | – | – | –
C1CNCCN(CCC23OC4(CCN5CCCNCC5)C5C6CC(C7C6C4C72)C53)C1 (centres undefined) | 155 (≈ 64 µg/mL) | – | – | –
c1ccc(CNCCC23OC4(CCNCc5ccccn5)C5C6CC(C7C6C4C72)C53)nc1 (centres undefined) | 298 (≈ 128 µg/mL) | – | – | –
CC(C)=CCC/C(C)=C/CC/C(C)=C\CN1CCN(CCC23OC4(CCN5CCN(C/C=C(\C)CC/C=C(\C)CCC=C(C)C)CC5)C5C6CC(C7C6C4C72)C53)CC1 (centres undefined) | 5.04 (≈ 4 µg/mL) | 24 | 0.63 µM | 0.32 (≈ 0.254 µg/mL)
CC(C)=CCC/C(C)=C\CN1CCN(CCC23OC4(CCN5CCN(C/C=C(\C)CCC=C(C)C)CC5)C5C6CC(C7C6C4C72)C53)CC1 (centres undefined) | 6.09 (≈ 4 µg/mL) | 30 | 1.52 µM | 0.76 (≈ 0.499 µg/mL)
O=C(c1ccc([N+](=O)[O-])o1)N1CCN(CCC23OC4(CCN5CCN(C(=O)c6ccc([N+](=O)[O-])o6)CC5)C5C6CC(C7C6C4C72)C53)CC1 (centres undefined) | 24.1 (≈ 16 µg/mL) | – | – | > 12.1
O=C(c1ccc([N+](=O)[O-])o1)N1CCCN(CCC23OC4(CCN5CCCN(C(=O)c6ccc([N+](=O)[O-])o6)CC5)C5C6CC(C7C6C4C72)C53)CC1 (centres undefined) | 23.2 (≈ 16 µg/mL) | – | – | > 11.6
c1ccc(CN2CCCN(CCC34OC5(CCN6CCCN(Cc7ccccc7)CC6)C6C7CC(C8C7C5C83)C64)CC2)cc1 (centres undefined) | 108 (≈ 64.1 µg/mL) | – | – | –
CCCCCCCCCCN1CCN(CCC23OC4(CCN5CCN(CCCCCCCCCC)CC5)C5C6CC(C7C6C4C72)C53)CC1 (centres undefined) | – | 25 | 0.75 µM | –
O=C(c1ccccc1)N1CCN(CCC23OC4(CCN5CCN(C(=O)c6ccccc6)CC5)C5C6CC(C7C6C4C72)C53)CC1 (centres undefined) | 216 (≈ 128 µg/mL) | – | – | –
c1ccc(CN2CCN(CCC34OC5(CCN6CCN(Cc7ccccc7)CC6)C6C7CC(C8C7C5C83)C64)CC2)cc1 (centres undefined) | 113 (≈ 64 µg/mL) | – | – | –
NCC[C@H](O)C(=O)N[C@@H]1C[C@H](N)[C@@H](O[C@H]2O[C@H](CN)[C@@H](O)[C@H](O)[C@H]2O)[C@H](O)[C@H]1O[C@H]1O[C@H](CO)[C@@H](O)[C@H](N)[C@H]1O [AMIKACIN] | – | – | > 5 µg/mL | –
CC[C@@H](CO)NCCN[C@@H](CC)CO [ETHAMBUTOL] | 19.6 (≈ 4 µg/mL) | – | > 2.5 µg/mL | –
NNC(=O)c1ccncc1 [ISONIAZID] | – | – | > 0.2 µg/mL | –
NC[C@H]1O[C@H](O[C@H]2[C@H](O)[C@@H](O[C@H]3O[C@H](CO)[C@@H](O)[C@H](N)[C@H]3O)[C@H](N)C[C@@H]2N)[C@H](O)[C@@H](O)[C@@H]1O [KANAMYCIN] | – | – | > 5 µg/mL | –
CC1COc2c(N3CCN(C)CC3)c(F)cc3c(=O)c(C(=O)O)cn1c23 (centres undefined) [OFLOXACIN] | – | – | > 2 µg/mL | –
CO[C@H]1/C=C/O[C@@]2(C)Oc3c(C)c(O)c4c(O)c(c(/C=N/N5CCN(C)CC5)c(O)c4c3C2=O)NC(=O)/C(C)=C\C=C\[C@H](C)[C@H](O)[C@@H](C)[C@@H](O)[C@@H](C)[C@H](OC(C)=O)[C@@H]1C [RIFAMPIN] | – | – | > 1 µg/mL | –
CC(C)=CCC/C(C)=C/CNCCNC1C2CC3CC(C2)CC1C3 (centres undefined) [SQ109] | – | 26 | – | 0.63 (≈ 0.208 µg/mL)
